Test [1] can be described thus: Compound was tested in vitro for inhibitory activity against 5-alpha reductase isozyme homogenated from transfected Namalwa. In kind it is functional. In outline: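 Homogenate of Namalwa cells transfected to express human type 2 isozyme, 40 μg cellular protein per assay. Buffer 0.1 M Na2HPO4–citrate pH 5.5 with 0.3 μM [14C]testosterone and 2 mM NADPH, across a range of drug concentrations. IC50 given as mean ± SEM of three separate experiments.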

Test [2] relates to Rattus norvegicus. As to the kind of experiment: Percent conversion of testosterone to dihydrotestosterone in prostate of rats at 30 mg/kg of compound given perorally. The format is functional, Prostate gland. As to conditions: route oral. In outline: (§1)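 Rats dosed orally at 1–30 mg/kg, with controls at 0 mg/kg. Prostates removed 4 h later and homogenized. Testosterone and DHT in the homogenate measured by radioimmunoassay and expressed as % conversion of T to DHT. Mean ± SEM of four rats. Groups compared with the 0 mg/kg control by Dunnett test.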

The subject of test [3] is Rattus norvegicus. Kind of test: Percent conversion of testosterone to dihydrotestosterone in prostate of rats at 0 mg/kg of compound given perorally. In kind it is functional, Prostate gland. As to conditions: route oral. In outline:
as §1

Test [4] relates to Rattus norvegicus. As to the kind of experiment: Percent conversion of testosterone to dihydrotestosterone in prostate of rats at 10 mg/kg of compound given perorally. The format is functional, Prostate gland. Conditions: route oral. In outline:
as §1

Test [5] concerns Rattus norvegicus. As to the kind of experiment: Percent conversion of testosterone to dihydrotestosterone in prostate of rats at 3 mg/kg of compound given perorally. The format is functional, Prostate gland. Conditions: route oral. In outline: as §1
For test [6], the system named is Rattus norvegicus. Kind of test: Percent conversion of testosterone to dihydrotestosterone in prostate of rats at 1 mg/kg of compound given perorally. As to conditions: route oral. In kind it is functional, Prostate gland. In outline:
as §1

For test [7], the system named is Rattus norvegicus. Kind of test: Concentration of testosterone (T) and DHT in homogenate was determined by radio immunoassay. Values are presented of Four rats, at dose mg/kg, p.o. =10. In kind it is functional. In outline:
as §1

Test [8] deals with T1, 3-oxo-5-alpha-steroid 4-dehydrogenase 1 (Rattus norvegicus) (UniProt P24008).
T1 sequence (whole entry): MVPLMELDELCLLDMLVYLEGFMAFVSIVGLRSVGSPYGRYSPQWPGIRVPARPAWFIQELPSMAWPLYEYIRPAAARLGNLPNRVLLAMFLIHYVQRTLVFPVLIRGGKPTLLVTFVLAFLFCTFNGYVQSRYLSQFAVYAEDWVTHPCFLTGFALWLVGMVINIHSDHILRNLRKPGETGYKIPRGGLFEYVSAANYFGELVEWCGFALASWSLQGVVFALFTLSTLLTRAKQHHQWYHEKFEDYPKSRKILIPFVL
As to the kind of experiment: Inhibitory activity of compound towards 5-alpha reductase from rat =. As to conditions: 100 nM.

For test [9], the target named is T2, 3-oxo-5-alpha-steroid 4-dehydrogenase 2 (Rattus norvegicus, UniProt P31214).
T2 sequence (P31214 whole entry): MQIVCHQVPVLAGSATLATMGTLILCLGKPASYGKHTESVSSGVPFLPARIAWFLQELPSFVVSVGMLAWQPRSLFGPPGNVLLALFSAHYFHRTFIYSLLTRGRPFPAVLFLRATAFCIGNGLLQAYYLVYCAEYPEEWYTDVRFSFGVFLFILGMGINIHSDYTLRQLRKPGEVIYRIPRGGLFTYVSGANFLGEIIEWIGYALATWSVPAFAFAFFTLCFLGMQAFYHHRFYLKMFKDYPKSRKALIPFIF
Kind of test: Compound was tested in vitro for inhibitory activity against type 2 5-alpha reductase Isozyme homogenated from rat epididymis. The format is functional. In outline:
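Epididymal particulates from male Wistar rats (200–300 g), pelleted at 100000g for 0.5 h. Compounds added in ethanol. Incubated 37 °C for 10 min, then stopped and extracted with ethyl acetate. Inhibition taken from [14C]DHT conversion versus a blank.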

The target of test [10] is T3, 3-oxo-5-alpha-steroid 4-dehydrogenase 1 (Rattus norvegicus, UniProt P24008).
T3 sequence (P24008 whole entry): T1 sequence (whole entry)
As to the kind of experiment: 5 alpha- reductase inhibitory activity. The format is functional.

Values joined by “and” are separate entries in the source; they are usually repeats but may differ in a detail not shown here. Identical values can stand only once.

By IC50 is commonly meant the concentration that inhibits the measured activity by half. `C/C(=C\C(=O)Nc1ccccc1OCCCC(=O)O)c1ccc2c(ccn2C(c2ccc(F)cc2)c2ccc(F)cc2)c1`: the half-inhibitory concentration (IC50) in test [1] came to 0.215 µM. Moreover, the Conversion in test [2] was 62%; in test [3], 98% and 93%; in [4] it was 85%.
`Cc1c(O[C@@H](C)c2ccc(CC(C)C)cc2)ccc(C(=O)Nc2ccccc2OCCCC(=O)O)c1C` (racemic): the Conversion is listed as 88% in test [5]; 82% in test [6]; 54% in [2]; 91% in [3]; 56% in test [4]. For the same compound, it took 0.0787 µM to reach half-maximal inhibition in [1] (IC50).
Consider `CCCC(CCC)n1ccc2cc(/C(=C/C(=O)Nc3ccccc3OCCCC(=O)O)CC)ccc21`, for which the Conversion in test [5] turned out to be 87%; in test [7], 84%; in test [2] it was 73%; in [3], 96%; in test [4] it was 84%. Moreover, the IC50 in test [1] stood at 0.341 µM.
In the case of `CC(C)(C)NC(=O)[C@H]1CC[C@H]2[C@@H]3CC[C@H]4NC(=O)C=C[C@]4(C)[C@H]3CC[C@]12C` [FINASTERIDE], the IC50 in test [8] is 0.01 µM; in [1], 0.00058 µM; in test [9], 0.0021 µM. In addition, the Conversion in test [5] was 49%; in test [6], 64%; in [2], 39%; in [3], 84%; in test [4] it was 50%.
Take `CC/C(=C\C(=O)Nc1ccccc1OCCCC(=O)O)c1ccc2c(ccn2C(c2ccc(F)cc2)c2ccc(F)cc2)c1`: the Conversion came out at 76% in test [5], 50% in [2], 94% in test [3] and 70% in test [4]. The IC50 in [1] came out at 0.357 µM.
In turn, `C/C(=C\C(=O)Nc1ccccc1OCCCC(=O)O)c1ccc2c(ccn2C(c2ccccc2)c2ccccc2)c1` returned an IC50 in [10] of 0.0056 µM.
The same measure, in the same setting: to `CC/C(=C\C(=O)Nc1ccccc1OCCCC(=O)O)c1ccc2c(ccn2C(c2ccccc2)c2ccccc2)c1` belongs 0.0025 µM.

(Values after ChEMBL document CHEMBL1129602, “Indole derivatives as a new class of steroid 5 alpha-reductase inhibitors” (J Med Chem, 1996).)
